Reference: PubChem BioAssay AID623881 (Johns Hopkins Ion Channel Center, 2012)
“And” between values parts separate entries of the source, which are not always exact repeats. Identical values can stand only once. The source made the active and inactive calls.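 Rule for the calls: active = peak Kir2.1 potassium channel inhibition over 30% at one or more doses, plus a fitted dose response curve; inactive = no inhibition at any dose, or no curve fitted.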

Target: Inward rectifier potassium channel 2 (Mus musculus) (UniProt P35561)
Assay: off-target blockade of inward rectifier Kir2.1 – cell-based, FluxOR thallium flux, CRC round 4, selectivity assay for KCNK9 inhibitor project, SAR follow-up (AID 623881)
Settings: Kir2.1-expressing cells, FluxOR thallium flux fluorescence; for thallium flux ratio, lower = inhibition: at 30 µM (top of the series)
In short: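 Assay system: Kir2.1-expressing HEK293 cells | Also added: Tl+/K+ stimulus (5x stock K2SO4 plus Tl2SO4) | Compound dosing: 10 concentrations per compound | Incubation: 90 min dye load, 20 min compound, room temperature | Measured by: Kinetic FluxOR thallium-dye fluorescence | Measure: Normalized fluorescence change, IC50 and Hill fit | Replicates: at least duplicate wells per concentration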

Chain of Inward rectifier potassium channel 2 (Mus musculus) (P35561 whole entry, looked up): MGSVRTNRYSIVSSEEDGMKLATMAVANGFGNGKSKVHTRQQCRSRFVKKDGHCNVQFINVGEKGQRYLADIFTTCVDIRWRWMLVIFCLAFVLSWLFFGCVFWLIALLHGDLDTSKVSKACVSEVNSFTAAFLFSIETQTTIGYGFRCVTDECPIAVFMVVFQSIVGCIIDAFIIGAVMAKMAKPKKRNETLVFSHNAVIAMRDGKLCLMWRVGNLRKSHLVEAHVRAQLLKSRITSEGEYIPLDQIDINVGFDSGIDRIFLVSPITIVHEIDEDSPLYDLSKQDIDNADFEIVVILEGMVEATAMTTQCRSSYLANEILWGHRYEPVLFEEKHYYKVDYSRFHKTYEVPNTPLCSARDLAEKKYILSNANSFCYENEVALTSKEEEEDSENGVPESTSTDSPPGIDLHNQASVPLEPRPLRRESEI

| SMILES | thallium flux ratio, lower = inhibition | IC50 |
| --- | --- | --- |
| CCCC(=O)C1CCN(c2ncnc3c2CN(C(=O)c2ccc(-c4ccccc4)cc2)CC3)CC1 | inactive |  |
| C[C@@H]([C@@H]1CC2CC[C@H]1C2)n1c(-c2ccco2)n[nH]c1=S | inactive |  |
| COc1cccc(-c2n[nH]c(=S)n2[C@H](C)[C@@H]2CC3CC[C@H]2C3)c1 | inactive |  |
| CC([C@@H]1CC2CC[C@H]1C2)n1c(-c2ccsc2)n[nH]c1=S (stereo not given in full) | inactive |  |
| C[C@H](C1CCCCC1)n1c(-c2ccccc2F)n[nH]c1=S | inactive |  |
| COc1cccc(-c2nnc(SSc3nnc(-c4cccc(OC)c4)n3C(C)C3CC4CCC3C4)n2C(C)C2CC3CCC2C3)c1 (stereo not given) | inactive |  |
| CC(C1C[C@H]2CCC1C2)n1c(-c2ccsc2)n[nH]c1=S (stereo not given in full) |  | 23.1 µM |
| C[C@H]([C@@H]1CC2CC[C@H]1C2)n1c(-c2ccco2)n[nH]c1=S | inactive |  |
| C[C@H]([C@@H]1CC2CC[C@H]1C2)n1c(-c2ccsc2)n[nH]c1=S | inactive |  |
| C[C@@H]([C@@H]1CC2CC[C@H]1C2)n1c(-c2ccsc2)n[nH]c1=S |  | 23.5 µM and 25 µM |
| COc1ccc(CC(=O)NCc2ccccc2-c2ccccc2C(=O)NCc2ccc(F)cc2F)cc1 | inactive |  |
| CC(C1CCN(C)CC1)n1c(-c2ccco2)n[nH]c1=S (stereo not given) | inactive |  |
| COc1cccc(-c2n[nH]c(=S)n2[C@H](C)C2CCCCC2)c1 | inactive |  |
| C[C@H]([C@@H]1CC2CC[C@H]1C2)n1c(-c2ccccc2F)n[nH]c1=S | inactive |  |
| C[C@H](C1CCCCC1)n1c(-c2ccsc2)n[nH]c1=S | inactive |  |

The remaining lines, values ahead:

| thallium flux ratio, lower = inhibition | IC50 | SMILES |
| --- | --- | --- |
|  | 9.06 µM | COc1cccc(CCSc2nnc(-c3ccco3)n2C(C)C2CC3CCC2C3)c1 (stereo not given) |
| inactive |  | CC(C1CC2CCC1C2)n1c(-c2ccco2)nn(CCc2ccncc2)c1=S (stereo not given) |
|  | 11.5 µM | CC(C1CC2CCC1C2)n1c(SCCc2cccc(O)c2)nnc1-c1ccco1 (stereo not given) |
| inactive |  | CC(C1CC2CCC1C2)n1c(SCC(=O)N2CCN(C)CC2)nnc1-c1ccco1 (stereo not given) |
|  | 15.4 µM | CC(C1CC2CCC1C2)n1c(SCCc2ccccn2)nnc1-c1ccco1 (stereo not given) |
| inactive |  | CC(C1CC2CCC1C2)n1c(SCCN2CCOCC2)nnc1-c1ccco1 (stereo not given) |
| inactive |  | CC(C1CC2CCC1C2)n1c(N)nnc1-c1ccco1 (stereo not given) |
| inactive |  | COc1ccc(C(=O)CCSc2nnc(-c3ccco3)n2C(C)C2CC3CCC2C3)cc1OC (stereo not given) |
|  | 18.4 µM | COc1ccc(CSc2nnc(-c3ccco3)n2C(C)C2CC3CCC2C3)cc1OC (stereo not given) |
| inactive |  | COc1ccc(NC(=O)CSc2nnc(-c3ccco3)n2C(C)C2CC3CCC2C3)cc1OC (stereo not given) |
